According to ChEMBL document CHEMBL1806443, “Novel imidazo[4,5-b]pyridine and triaza-benzo[c]fluorene derivatives: synthesis, antiproliferative activity and DNA binding studies” (Eur J Med Chem, 2011):
The source made the active and inactive calls. No cut-off for these calls is given here.

Experiments:
SK-BR-3 = experiment: Cytostatic activity against human SKBR3 cells at 1 to 10 uM after 72 hrs by MTT assay; format: functional, cell-based
Method in brief: (§1)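 Monolayers in DMEM with 10% FBS, 2 mM L-glutamine, penicillin and streptomycin (37 °C, 5% CO2) were seeded at 3000–6000 cells/well on day 0. Five 10-fold dilutions (0.01–100 µM) were added, followed by 72-h incubation and MTT read-out. Absorbances were converted to percentage growth by the NIH formulae. Each point was run in quadruplicate in three experiments; ANOVA with Tukey test.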

SW-620 [1] = experiment: Cell cycle arrest in human SW620 cells assessed as accumulation at G2/M phase at 5 uM after 24 hrs by propidium iodide staining based flow cytometeric analysis (reference value: 22.3 +/- 2.9%); format: functional
MIA PaCa-2 [2] = experiment: Cell cycle arrest in human MIAPaCa2 cells assessed as accumulation at subG1 phase at 1 uM after 48 hrs by propidium iodide staining based flow cytometeric analysis (reference value: 46.8 +/- 0.7%); format: functional
SW-620 [3] = experiment: Cell cycle arrest in human SW620 cells assessed as accumulation at S phase at 1 uM after 24 hrs by propidium iodide staining based flow cytometeric analysis (reference value: 48.4 +/- 1.4%); format: functional
HeLa [4] = experiment: Cytostatic activity against human HeLa cells at 1 to 10 uM after 72 hrs by MTT assay; format: functional, cell-based; method in brief: as §1
WI-38 [5] = experiment: Antiproliferative activity against human WI38 cells after 72 hrs by MTT assay; format: cell-based; conditions: Homo sapiens, WI-38, 72 h
Method in brief: (§2)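 Monolayer cells in DMEM with 10% FBS, 2 mM L-glutamine, penicillin and streptomycin at 37 °C, 5% CO2. Seeded at 3000-6000 cells/well by doubling time on day 0. Five 10-fold dilutions (0.01–100 µM) were added and incubated 72 h. MTT read-out, converted to percentage growth. IC50 by linear regression between bracketing concentrations. Quadruplicate points, three independent experiments, ANOVA/Tukey p<0.05.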

SW-620 [6] = experiment: Cell cycle arrest in human SW620 cells assessed as accumulation at S phase at 5 uM after 48 hrs by propidium iodide staining based flow cytometeric analysis (reference value: 31.9 +/- 1%); format: functional
SW-620 [7] = experiment: Induction of apoptosis in human SW620 cells assessed as morphological changes after 24 to 48 hrs by microscopic analysis; format: functional, cell-based
Method in brief: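 Cells were seeded at 3 × 10^4 per well and exposed 24 h later to 1, 5 or 10 µM for 24 and 48 h. Apoptotic morphology (cell shrinkage, chromatin condensation) was scored by inverted light microscopy at 200× magnification.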

Nucleic Acid [8] = experiment: Binding affinity to calf thymus DNA assessed as appearance of weak, negative induced CD band at 337 nm wavelength by circular dichroism spectroscopy; format: nucleic-acid assay; conditions: Bos taurus
Method in brief: (§3)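 CD spectra of ct-DNA (1.0 × 10^-5 mol dm^-3, as phosphate) titrated with compound at 25 °C. Sodium cacodylate buffer pH 7.0, I = 0.05 mol dm^-3, 1 cm quartz cuvette. DNA band (~274–275 nm) and induced bands above 300 nm followed versus r = [compound]/[ct-DNA].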

SW-620 [9] = experiment: Cell cycle arrest in human SW620 cells assessed as accumulation at S phase at 5 uM after 24 hrs by propidium iodide staining based flow cytometeric analysis (reference value: 48.4 +/- 1.4%); format: functional
MIA PaCa-2 [10] = experiment: Cell cycle arrest in human MIAPaCa2 cells assessed as accumulation at subG1 phase at 10 uM after 48 hrs by propidium iodide staining based flow cytometeric analysis (reference value: 46.8 +/- 0.7%); format: functional
WI-38 [11] = experiment: Antiproliferative activity against human WI38 cells at 0.1 to 10 uM after 72 hrs by MTT assay; format: cell-based; conditions: wi-38, 72 h; method in brief: as §2
MIA PaCa-2 [12] = experiment: Cell cycle arrest in human MIAPaCa2 cells assessed as accumulation at G1 phase at 10 uM after 24 hrs by propidium iodide staining based flow cytometeric analysis (reference value: 51.2 +/- 2.7%); format: functional
HEp-2 = experiment: Cytostatic activity against human Hep2 cells at 1 to 10 uM after 72 hrs by MTT assay; format: functional, cell-based; method in brief: as §1
MIA PaCa-2 [13] = experiment: Antiproliferative activity against human MIAPaCa2 cells at 0.1 to 10 uM after 72 hrs by MTT assay; format: functional, cell-based; method in brief: as §2
MIA PaCa-2 [14] = experiment: Cell cycle arrest in human MIAPaCa2 cells assessed as accumulation at G1 phase at 5 uM after 48 hrs by propidium iodide staining based flow cytometeric analysis (reference value: 65.2 +/- 1.9%); format: functional
HeLa [15] = experiment: Antiproliferative activity against human HeLa cells at 0.1 to 10 uM after 72 hrs by MTT assay; format: functional, cell-based; method in brief: as §2
MIA PaCa-2 [16] = experiment: Cell cycle arrest in human MIAPaCa2 cells assessed as accumulation at subG1 phase at 10 uM after 24 hrs by propidium iodide staining based flow cytometeric analysis (reference value: 48.7 +/- 0.7%); format: functional
MIA PaCa-2 [17] = experiment: Cell cycle arrest in human MIAPaCa2 cells assessed as accumulation at G2/M phase at 5 uM after 48 hrs by propidium iodide staining based flow cytometeric analysis (reference value: 14.3 +/- 1.8%); format: functional
Nucleic Acid [18] = experiment: Binding affinity to calf thymus DNA assessed as fluorescence quenching at compound to DNA ratio of 0.28 by fluorimetric titrations; format: nucleic-acid assay; conditions: Bos taurus
Method in brief: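 Fluorimetric titration: portions of ct-DNA (sonicated, filtered, concentration as phosphate) added to compound in cacodylate buffer pH 7.0, I = 0.05 mol dm^-3. Emission 350–600 nm, sample absorbance <0.05 at excitation, mostly DNA excess (r < 0.1). Ks and n = [bound compound]/[DNA phosphate] by non-linear least-squares Scatchard fitting.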

SW-620 [19] = experiment: Cell cycle arrest in human SW620 cells assessed as accumulation at subG1 phase at 10 uM after 48 hrs by propidium iodide staining based flow cytometeric analysis (reference value: 29.1 +/- 1.1%); format: functional
Method in brief: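 Cells seeded at 3 × 10^4 per well and treated 24 h later with 1, 5 or 10 µM for 24 and 48 h. Adherent and floating cells were pooled, washed in PBS and fixed in 70% ethanol. They were then stained with propidium iodide 10 µg/mL plus RNase A 0.2 µg/mL. Flow cytometry counted 10000 events; each point was run in triplicate; significance was taken at p < 0.05.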

Nucleic Acid [20] = experiment: Binding affinity to calf thymus DNA assessed as change in melting temperature at compound to polynucleotide ratio of 0.2 by UV-VIS spectroscopic analysis; format: nucleic-acid assay; conditions: Bos taurus
Method in brief: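 ct-DNA alone or with compound at set r = [compound]/[polynucleotide], in cacodylate buffer pH 7.0, I = 0.05 mol dm^-3. Absorbance at 260 nm followed against temperature, ligand absorbance subtracted, curves normalized. Tm is the transition midpoint, from the first-derivative maximum or by tangent method. ΔTm = Tm(complex) − Tm(free DNA), mean of ≥2 runs, error ±0.5 °C.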

Nucleic Acid [21] = experiment: Binding affinity to calf thymus DNA assessed as increase in CD band at 275 nm wavelength by circular dichroism spectroscopy; format: nucleic-acid assay; conditions: Bos taurus; method in brief: as §3
Nucleic Acid [22] = experiment: Binding affinity to calf thymus DNA assessed as UV/Vis spectral change at compound to DNA ratio of 0.44 by UV/Vis titrations; conditions: Bos taurus
MCF7 = experiment: Antiproliferative activity against human MCF7 cells at 0.1 to 10 uM after 72 hrs by MTT assay; format: functional, cell-based; method in brief: as §2

## Cl.c1cnc2nc3ccc4ccc(C5=NCCN5)cc4n3c2c1
SK-BR-3
  Activity: Active
SW-620 [1]
  Activity: 2.1%
MIA PaCa-2 [2]
  Activity: 33.8%
SW-620 [3]
  Activity: 27.2%
HeLa [4]
  Activity: Active
WI-38 [5]
  IC50: 1.77 µM
SW-620 [6]
  Activity: 7.5%
SW-620 [7]
  Activity: Dose-dependent effect
Nucleic Acid [8]
  Activity: Active
SW-620 [9]
  Activity: 11.8%
MIA PaCa-2 [10]
  Activity: 39.3%
WI-38 [11]
  Activity: Toxic
MIA PaCa-2 [12]
  Activity: 52.4%
HEp-2
  Activity: Active
MIA PaCa-2 [13]
  Activity: Active
MIA PaCa-2 [14]
  Activity: 42.4%
HeLa [15]
  Activity: Active
MIA PaCa-2 [16]
  Activity: 50.2%
MIA PaCa-2 [17]
  Activity: 20.8%
Nucleic Acid [18]
  log Ks: 5.9
SW-620 [19]
  Activity: 40.6%
Nucleic Acid [20]
  ΔTm: 5.1 °C
Nucleic Acid [21]
  Activity: Active
Nucleic Acid [22]
  log Ks: 5.4
MCF7
  Activity: Active
